Active and inactive are the calls of the source. No cut-off for these calls is given here.

Assay [1] deals with Radical scavenging activity. Briefly: Antioxidant activity assessed as DPPH radical scavenging activity at 200 uM. The class given is functional. The method, boiled down:
(§1)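 DPPH radical bleaching, tested at 10, 50, 100 and 200 µM (printed as mM) following a published method, with resveratrol as reference.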
(In general: Loss of DPPH colour is used to gauge radical scavenging.)

For assay [2], the system named is Radical scavenging activity. Briefly: Antioxidant activity assessed as DPPH radical scavenging activity at 10 uM. The class given is functional. The method, boiled down: as §1
For assay [3], the system named is Radical scavenging activity. Briefly: Antioxidant activity assessed as DPPH radical scavenging activity. The class given is functional. The method, boiled down:
as §1

For assay [4], the system named is Radical scavenging activity. The assay is described as follows: Antioxidant activity assessed as DPPH radical scavenging activity at 100 uM. The class given is functional. A digest of the protocol: as §1
The subject of assay [5] is Radical scavenging activity. Briefly: Antioxidant activity assessed as DPPH radical scavenging activity at 50 uM. The class given is functional. A digest of the protocol:
as §1

For assay [6], the system named is BV-2. Briefly: Antiinflammatory activity against mouse BV2 microglia cells assessed as inhibition of LPS-induced NO production at 10 to 50 uM after 24 hrs. Type of assay: functional, cell-based. A digest of the protocol:
(§2)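 BV-2 murine microglia kept in DMEM with 10% FBS and penicillin/streptomycin (37 °C, 5% CO2). Cells were plated at 1 × 10⁵ cells/mL and stimulated with LPS 100 ng/mL, alone or with compound at 1, 10 or 50 µM, for 24 h at 37 °C. Nitrite in the medium was read by Griess reagent at 540 nm. Mean ± SD of three observations.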

A short description of assay [7]: Neuroprotective activity in ICR mouse cortical neuron cells assessed as prevention of excitotoxic neuronal death after 24 hrs by LDH assay. The class given is functional. The conditions noted are these: Cortical neurone, read-out: ED50 (the source's name). A digest of the protocol: (§3)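 Primary cortical cultures from ICR mouse embryos at gestational day 15, plated on poly-D-lysine/laminin at 4.8 × 10⁵ cells/well in MEM with 5% FCS and mouse serum. Compound at 1–50 µM was co-applied with glutamate 50 µM for 24 h at 37 °C. LDH released into the medium was followed by NADH consumption with pyruvate, read at 340 nm. Mean ± SD of three observations.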

Assay [8] deals with BV-2. The assay is described as follows: Antiinflammatory activity against mouse BV2 microglia cells assessed as inhibition of LPS-induced NO production after 24 hrs. Type of assay: functional. The note with it: BV-2, 24 h, read-out: ED50 (the source's name). A digest of the protocol:
as §2

Assay [9] relates to Cortical neurone. Briefly: Neuroprotective activity in ICR mouse cortical neuron cells assessed as prevention of glutamate-induced neurotoxicity at 10 to 50 uM after 24 hrs by LDH assay. The class given is functional. A digest of the protocol: as §3
For assay [10], the system named is BV-2. The assay is described as follows: Antiinflammatory activity against mouse BV2 microglia cells assessed as inhibition of LPS-induced NO production at 1 uM after 24 hrs. Type of assay: functional, cell-based. The method, boiled down: as §2
Assay [11] relates to Cortical neurone. The assay is described as follows: Neuroprotective activity in ICR mouse cortical neuron cells assessed as prevention of glutamate-induced neurotoxicity at 1 uM after 24 hrs by LDH assay. Type of assay: functional. The method, boiled down: as §3

By IC50 is commonly meant the concentration that gives 50% inhibition. Consider `Oc1ccc(/C=C/c2cc(O)cc(O)c2)cc1` [RESVERATROL], for which the Activity in assay [1] amounted to 33.8%; in assay [2], 9.45%; in assay [4], 28.4%; in assay [5], 8.44%. Further, in [3], the IC50 was over 200 µM.

As for `O=C(NCc1ccccc1F)c1ccc(/C=C/c2ccc(O)c(O)c2)cc1`, the Activity in assay [1] turned out to be 88%; in [2], 29.8%; in [4], 52.3%; in assay [5] it was 42.2%. The IC50 in assay [3] is 43.6 µM.

As for `CC1CCN(C(=O)c2ccc(/C=C/c3ccc(O)c(O)c3)cc2)CC1`, the Activity in [1] came out at 48.6%; in assay [2] it was 15.1%; in [4] it was 31.5%; in [5], 21.3%. Moreover, the IC50 in [3] is over 200 µM.

As for `O=C(NCCCN1CCCC1=O)c1ccc(/C=C/c2ccc(O)c(O)c2)cc1`, the Activity in [1] was 44%; in assay [2] it was 12.9%; in assay [4], 28.4%; in [5], 22.2%. Besides, the IC50 in assay [3] is over 200 µM.

For the compound `COC(=O)/C=C/c1ccc(/C=C/c2ccc(O)c(O)c2)cc1`, the Activity came out at 5.29% in assay [1], 5.91% in assay [2], 5.73% in assay [4] and 5.31% in assay [5]. Further, the IC50 in [3] is over 200 µM.

For the compound `O=C(NC1CCCCC1)c1ccc(/C=C/c2ccc(O)c(O)c2)cc1`, the Activity in assay [1] was 68.7%; in assay [2], 17.2%; in assay [4] it was 40.2%; in assay [5], 22.5%. In addition, the IC50 in assay [3] was 128 µM.

With `CCCCCCCCCCNC(=O)c1ccc(/C=C/c2ccc(O)c(O)c2)cc1`, the Activity in assay [1] was determined as 79.1%; in assay [2] it was 18.5%; in [4] it was 75.2%; in [5], 42%. The IC50 in [3] is 47.9 µM.

In the case of `C=CCN1CCN(C(=O)c2ccc(/C=C/c3ccc(O)c(O)c3)cc2)CC1`, the Activity is 62.4% in assay [1], 24.8% in [2], 40% in assay [4] and 31.2% in [5]. In addition, the IC50 in [3] came to 141 µM.

For `O=C(NCc1ccco1)c1ccc(/C=C/c2ccc(O)c(O)c2)cc1`, the Activity in assay [1] came to 79.2%; in [2], 21.9%; in assay [4], 48%; in [5], 35.1%. The IC50 in assay [3] was found to be 69 µM. Further, the outcome with BV-2 [6] and in the assay with Cortical neurone [9] was Active. The EC50 in assay [7] stood at 58.3 µM; in the assay on BV-2 [8], 0.82 µM.

Regarding `O=C/C=C/c1ccc(/C=C/c2ccc(O)c(O)c2)cc1`, the Activity amounted to 54.4% in assay [1], 13.2% in assay [2], 28.8% in assay [4] and 21.2% in assay [5]. Moreover, the IC50 in assay [3] is over 200 µM. Also, the result with BV-2 [10], in the assay on Cortical neurone [11] and with Cortical neurone [9] was Active. Further, the EC50 in [7] was 42.3 µM; in the assay on BV-2 [8], 1.51 µM.

As to `OC/C=C/c1ccc(/C=C/c2ccc(O)c(O)c2)cc1`, the Activity in assay [1] was 17.3%; in assay [2], 6.82%; in assay [4], 11.5%; in assay [5] it was 8.64%. The IC50 in [3] was over 200 µM.

Consider `CCOC(=O)c1cccc(NC(=O)c2ccc(/C=C/c3ccc(O)c(O)c3)cc2)c1`, for which the Activity was determined as 62.8% in [1], 21.3% in assay [2], 44.1% in [4] and 29.3% in assay [5]. Moreover, in [3], the IC50 stood at 127 µM.

In the case of `O=C(NCC1CCCO1)c1ccc(/C=C/c2ccc(O)c(O)c2)cc1` (configuration not stated), the Activity in assay [1] came to 31.7%; in assay [2] it was 16.7%; in assay [4], 26.5%; in [5], 18%. Also, the IC50 in assay [3] is over 200 µM.

Regarding `COC(=O)c1ccc(/C=C/c2ccc(O)c(O)c2)cc1`, the Activity in assay [1] came to 29.3%; in assay [2], 2.31%; in assay [4], 16.5%; in assay [5] it was 8.95%. Further, in assay [3], the IC50 is over 200 µM.

As to `O=C(c1ccccc1)N1CCN(C(=O)c2ccc(/C=C/c3ccc(O)c(O)c3)cc2)CC1`, the Activity stood at 59.1% in assay [1], 17.2% in assay [2], 36.7% in [4] and 24.6% in assay [5]. In [3], the IC50 was 185 µM.

Consider `O=C(Nc1ccccc1)c1ccc(/C=C/c2ccc(O)c(O)c2)cc1`, for which the Activity in assay [1] came out at 59.8%; in assay [2] it was 10.2%; in [4], 27.1%; in assay [5], 17.6%. Besides, the IC50 in assay [3] is over 200 µM.

Take `C=CCNC(=O)c1ccc(/C=C/c2ccc(O)c(O)c2)cc1`: the Activity is 74.1% in [1], 15% in [2], 41.7% in [4] and 29% in assay [5]. Also, the half-inhibitory concentration (IC50) in [3] was found to be 98.1 µM. Moreover, the result with BV-2 [6] and in the assay on Cortical neurone [9] was Active. The EC50 came out at 29.6 µM in assay [7] and 1.95 µM in the assay on BV-2 [8].

Turning to `O=C(c1ccc(/C=C/c2ccc(O)c(O)c2)cc1)N1CCC(Cc2ccccc2)CC1`, the Activity in [1] is 25.8%; in assay [2], 4.75%; in [4] it was 17.4%; in [5], 10.1%. Further, the concentration for half-maximal inhibition (IC50) in [3] was over 200 µM. Also, the outcome in the assay on BV-2 [10] and with Cortical neurone [9] was Active. The EC50 in the assay with BV-2 [8] was 1.12 µM.

In the case of `O=C(CNC(=O)c1ccccc1)OCc1ccc(/C=C/c2ccc(O)c(O)c2)cc1`, the Activity in assay [1] turned out to be 46.9%; in assay [2] it was 21.2%; in assay [4], 33.2%; in [5], 28.1%. For the same compound, the 50% inhibitory concentration (IC50) in assay [3] was over 200 µM. Also, the result in the assay on Cortical neurone [11] was Active.

In the case of `O=C(c1ccc(/C=C/c2ccc(O)c(O)c2)cc1)N1CCOCC1`, the Activity in [1] turned out to be 29.4%; in assay [2] it was 5.7%; in [4], 19.1%; in assay [5], 10.2%. Further, the IC50 in [3] is over 200 µM.

The record behind these values is ChEMBL document CHEMBL1153600, “Synthesis of novel trans-stilbene derivatives and evaluation of their potent antioxidant and neuroprotective effects” (Eur J Med Chem, 2009).
